The values that follow come from ChEMBL document CHEMBL1123673, “Comparison of aminoglycoside antibiotics with respect to uptake and lethal activity in Escherichia coli” (J Med Chem, 1987).

Data set [1] has as its system Escherichia coli.
The subject of data set [2] is Escherichia coli. The data set can be described thus: Estimated rate of [3H]DHS uptake in Escherichia coli K12 (ATCC 25868). It is filed as functional. Also noted: unit not given here. In outline:
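Cultures in tryptone-peptone broth at 37 °C with shaking, grown from OD600 ~0.05 to 0.20, then preexposed to antibiotic for 20 min at 37 °C. Cells pelleted, resuspended in equal volume fresh broth, pulsed 5.0 min at 37 °C with [3H]DHS (1.0 µCi/mL, 3.8 Ci/mmol). Samples filtered, washed with 0.1 M LiCl, scintillation counted. C50 = half-maximal rate estimated from dose-response curves.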

Data set [3] can be described thus: Lethal dose required to kill 90% of the Escherichia coli K12 (ATCC 25868) cell population. It counts as ADME. In outline: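 E. coli K12 in tryptone-peptone broth at 37 °C, OD600 0.20, exposed 20 min at 37 °C to antibiotic; pellets resuspended to OD600 0.10–0.15 in TPB, serially diluted, plated on tryptone-peptone agar, colonies counted after overnight at 37 °C. Value is the concentration killing 90% of the population.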

Data set [4] can be described thus: Percent killing of the total Escherichia coli K12 (ATCC 25868) cells at the C50 concentration was determined. It is filed as ADME.
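For C50 in this document: escherichia coli cells, read-out is the rate of enhanced [3H]DHS uptake, C50 being the level that yields half of the maximal rate.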

Compound “4-Amino-N-[5-amino-4-(3-amino-6-aminomethyl-4,5-dihydroxy-tetrahydro-pyran-2-yloxy)-3-(3,4-dihydroxy-5-hydroxymethyl-tetrahydro-furan-2-yloxy)-2-hydroxy-cyclohexyl]-2-hydroxy-butyramide (Butirosin)” gave a C50 with Escherichia coli [1] of 0.13 µM. Also, the Uptake at C50 with Escherichia coli [2] is 4.
In the case of `CCN[C@@H]1C[C@H](N)[C@@H](O[C@H]2OC(CN)=CC[C@H]2N)[C@H](O)[C@H]1O[C@H]1OC[C@](C)(O)[C@H](NC)[C@H]1O` [NETILMICIN], the LD90 in data set [3] worked out at 0.38 µM. The C50 with Escherichia coli [1] came out at 0.32 µM. Moreover, in the data set with Escherichia coli [2], the Uptake at C50 was 5.8. The “Kill at C50” value in data set [4] is reported as 86%.
In the case of `CN(C)[C@@H]1C(O)=C(C(N)=O)C(=O)[C@@]2(O)C(O)=C3C(=O)c4c(O)cccc4[C@@](C)(O)[C@H]3C[C@@H]12`, the C50 in the data set on Escherichia coli [1] is more than 50 µM.
Consider `COC1C(O)C(N)C(OC2OC([C@H](C)N)CCC2N)C(O)C1N(C)C(=O)CN` (some centres not stated), for which, in data set [3], the LD90 was 0.7 µM. In the data set on Escherichia coli [1], the C50 was determined as 0.86 µM. Further, the Uptake at C50 with Escherichia coli [2] was 5.6. Moreover, the “Kill at C50” value in data set [4] is reported as 93%.
`NCC1OC(OC2C(N)CC(NC(=O)C3(O)CNC3)C(OC3OC(CO)C(O)C(N)C3O)C2O)C(N)CC1O` (configuration not stated): the LD90 in data set [3] came to 0.63 µM. Also, the C50 in the data set with Escherichia coli [1] was 0.12 µM. The Uptake at C50 in the data set with Escherichia coli [2] was 4.4. In data set [4], the “Kill at C50” value is 50%.
For `NCC1OC(OC2C(N)CC(NC(=O)C3(O)CCNC3)C(OC3OC(CO)C(O)C(N)C3O)C2O)C(N)CC1O` (configuration not stated), in that order: 0.31 µM, 0.12 µM, 4.4 and 65%.
`CN1C(NC2OC(CO)C(OC(N)=O)C(O)C2NC(=O)CC(N)CCCN)=N[C@@H]2[C@H](O)CNC(=O)[C@H]21` (some centres not stated): the C50 in the data set with Escherichia coli [1] worked out at 0.1 µM. The Uptake at C50 with Escherichia coli [2] is 4.1.
With `NC[C@H]1O[C@H](O[C@H]2[C@H](O)[C@@H](O[C@H]3O[C@H](CO)[C@@H](O)[C@H](N)[C@H]3O)[C@H](N)C[C@@H]2N)[C@H](O)[C@@H](O)[C@@H]1O` [KANAMYCIN A], the LD90 in data set [3] is 0.85 µM. Further, in data set [4], the “Kill at C50” value is 93%.
`CN[C@@H]1[C@@H](O)[C@@H](O[C@@H]2[C@@H](O)[C@H](O[C@H]3OC(CN)=CC[C@H]3N)[C@@H](N)C[C@H]2N)OC[C@]1(C)O` [SISOMICIN] returned an LD90 in data set [3] of 0.49 µM. Also, the C50 with Escherichia coli [1] was 0.31 µM. The Uptake at C50 in the data set on Escherichia coli [2] is 7. In addition, the “Kill at C50” value in data set [4] is listed as 77%.
On to `CN[C@H]1C[C@@H](N)[C@H](O)[C@@H](O[C@@H]2O[C@H](CO)[C@H](O)[C@H]3O[C@@]4(O[C@H]23)O[C@H]([C@H](N)CO)[C@H](O)[C@H](O)[C@H]4O)[C@@H]1O`, for which the C50 with Escherichia coli [1] is more than 50 µM.
In data set [3], `NC[C@H]1O[C@H](O[C@H]2[C@H](O[C@@H]3O[C@H](CO)[C@@H](O)[C@H]3O)[C@@H](O)[C@H](N)C[C@@H]2N)[C@H](N)[C@@H](O)[C@@H]1O` [RIBOSTAMYCIN] had an LD90 of 0.17 µM. Moreover, the C50 in the data set on Escherichia coli [1] worked out at 1.2 µM. In the data set on Escherichia coli [2], the Uptake at C50 is 2.6. Further, in data set [4], the “Kill at C50” value stood at 99%.
The compound `CN[C@@H]1[C@H](O)[C@H](NC)[C@H]2O[C@@]3(O)C(=O)C[C@@H](C)O[C@H]3O[C@@H]2[C@H]1O` gave a C50 in the data set on Escherichia coli [1] of more than 10 µM.
`NCC1CCC(N)C(OC2C(N)CC(N)C(OC3OC(CO)C(O)C(N)C3O)C2O)O1` (configuration not stated) had an LD90 in data set [3] of 0.89 µM. For the same compound, the Uptake at C50 in the data set on Escherichia coli [2] was 8.1. The “Kill at C50” value in data set [4] came to 74%.
In the case of `O=C(N[C@H](CO)[C@H](O)c1ccc([N+](=O)[O-])cc1)C(Cl)Cl`, the C50 in the data set with Escherichia coli [1] is more than 50 µM.
Same read-out and setting: then `NCCCCNCCCN`, with more than 50 µM.
Turning to GENTAMICIN, the C50 in the data set with Escherichia coli [1] came to 0.24 µM. In addition, in the data set on Escherichia coli [2], the Uptake at C50 is 7.3.
Regarding `NC[C@@H]1O[C@@H](O[C@H]2[C@H](O)[C@@H](O[C@H]3O[C@H](CO)[C@@H](O)[C@H](N)[C@H]3O)[C@H](N)C[C@@H]2N)[C@@H](O)[C@H](O)[C@H]1O`, the C50 with Escherichia coli [1] was 0.95 µM. For the same compound, in the data set on Escherichia coli [2], the Uptake at C50 is 3.5.
